# High-throughput results: PubChem BioAssay, several laboratories
# This is a sample that favours compounds with a hit; in the whole collection about 2.2% have one here.
# GSTO1 inh – GSTO1 inhibition, counter-screen for RBBP9 inhibitors | P78417 | recombinant GSTO1, activity-based probe fluorescence polarization | inhibition, % at 5.96 µM | 300,000 tested, 1.1% active;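 active = inhibition above the campaign mean inhibition plus 3 SD, cut at about 35% in these data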;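 also: 0% = GSTO1-1 with DMSO and 100% = wells lacking GSTO1-1 enzyme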
# Target sequence (P78417 whole entry, looked up): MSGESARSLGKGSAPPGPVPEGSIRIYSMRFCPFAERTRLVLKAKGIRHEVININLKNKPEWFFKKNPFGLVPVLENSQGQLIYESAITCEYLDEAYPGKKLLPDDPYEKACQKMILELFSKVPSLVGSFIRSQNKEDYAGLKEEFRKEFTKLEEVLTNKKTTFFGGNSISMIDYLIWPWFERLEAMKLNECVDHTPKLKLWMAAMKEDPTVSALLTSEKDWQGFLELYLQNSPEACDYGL
# UBC13 polyUb – inhibitors of human UBC13 polyubiquitin chain formation | 330,000 tested, 0.47% active | inhibition, % at 20 µM | TR-FRET | P61088 | AID 485273; in the data active = inhibition above about 45%, passing the limit was not always enough; inconclusive = no clear call, values can overlap the other calls
# PAD4 inh – inhibitors of human PAD4. Q9UM07. recombinant PAD4, RCA probe fluorescence polarization. inhibition, % at 6.36 µM. 330,000 tested, 0.41% active;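 active = percent inhibition above a cutoff equal to the mean of all tested compounds plus 3 SD, cut at about 15% in these data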;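 also: 0% = PAD4 with RCA probe and DMSO and 100% = probe without PAD4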
# Apaf1 inhib – blocks human Apaf-1 apoptosome activity. O14727. reconstituted apoptosome caspase-3 activity, DEVD-Rh110 fluorescence. inhibition, % at 20 µM. 330,000 tested, 0.71% active. AID 489030; active = inhibition of at least 40% at 20 µM;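 also: plate controls were DMSO wells for no effect and DEVD-CHO caspase inhibitor wells for full effect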
#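 Material: reconstituted apoptosome with Apaf-1, cytochrome c, caspase-9, procaspase-3, dATP. Technique: Rh110 fluorescence intensity. Buffer or medium: pH 7.5 Hepes buffer with CHAPS, BSA, DTT. Times: 30 min plus 50 min, RT.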
# UBC9 SUMO inh – blocks human SUMOylation mediated by UBC9; P63279; HTRF SUMOylation assay, SAE1/SAE2 + UBC9, in vitro; inhibition, % at 35 µM; 290,000 tested, 0.36% active; in the data active = inhibition above about 50%, passing the limit was not always enough; inconclusive = no clear call, values can overlap the other calls
# Target sequence (P63279 whole entry, looked up): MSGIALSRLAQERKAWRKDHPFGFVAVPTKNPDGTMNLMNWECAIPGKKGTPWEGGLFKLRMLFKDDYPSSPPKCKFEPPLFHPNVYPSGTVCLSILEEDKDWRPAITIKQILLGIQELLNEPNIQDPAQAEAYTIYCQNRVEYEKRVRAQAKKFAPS
# Rin1 Abl inh – inhibitors of human Rin1-Abl protein interaction. P00519+Q13671. TR-FRET Rin1/Abl binding, biochemical. inhibition, % at 7.35 µM. 360,000 tested, 0.4% active. AID 588664; in the data active = inhibition above about 5%, passing the limit was not always enough
# Casp3 UBC13 ctr – inhibits human caspase-3 in UBC13 counter-screen; inhibition, % at 20 µM; Recombinant caspase-3, Caspase-Glo 3/7 luminescence, 60 min; AID 488856; shares compounds with UBC13 polyUb; 1,400 tested, 4% active;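 active = mean inhibition across replicates above about 26%, limit read from the data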;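 also: plate controls were DMSO with caspase-3 for no effect and DMSO wells lacking enzyme for full effect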
# Target sequence (P42574 whole entry, looked up): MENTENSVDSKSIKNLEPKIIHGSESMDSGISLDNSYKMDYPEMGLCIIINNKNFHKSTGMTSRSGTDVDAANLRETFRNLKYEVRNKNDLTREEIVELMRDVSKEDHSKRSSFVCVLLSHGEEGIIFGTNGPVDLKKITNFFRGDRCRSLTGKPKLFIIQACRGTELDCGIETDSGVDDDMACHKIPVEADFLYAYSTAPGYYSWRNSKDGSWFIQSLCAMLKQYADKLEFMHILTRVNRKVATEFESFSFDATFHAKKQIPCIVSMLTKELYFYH
# UBC13 confirm – confirmation of human UBC13 polyubiquitin inhibitors; shares compounds with UBC13 polyUb; UBC13 polyubiquitination, TR-FRET, biochemical; inhibition, % at 10 µM; 1,400 tested, 68% active; AID 488859; in the data active = inhibition above about 45%; inconclusive = no clear call, values can overlap the other calls
# The depositor's hits bear a star; ? = inconclusive; · = no result shown.
SMILES,GSTO1 inh,UBC13 polyUb,PAD4 inh,Apaf1 inhib,UBC9 SUMO inh,Rin1 Abl inh,Casp3 UBC13 ctr,UBC13 confirm
CC(C)CC(C(=O)NC(C)(C)C)N(CC1CCCO1)C(=O)c1snc(C(N)=O)c1N (configuration not stated),3.0,78.4*,-3.6,-0.1,-2.4,-0.4,-3.8,80.7*
Nc1ncnc2c1ncn2[C@@H]1O[C@H](CNC(=O)[C@@H]2CCN2)[C@@H](O)[C@H]1O,·,·,4.2,7.5,·,-3.2,·,·
Cc1cccn2c(=O)c(C=O)c(N3CCCCCC3)nc12,4.5,55.3*,0.1,3.2,2.0,-5.4,2.7,64.0*
CN(C)C(CNC(=O)c1coc2ccccc2c1=O)c1ccccc1 (configuration not stated),0.6,56.4*,-18.2,11.3,-15.9,-1.8,12.5,58.9*
CC(=O)OC1CCC2C3CCc4cc(OP(=O)(N5CC5)N5CC5)ccc4C3CCC12C (configuration not stated),·,·,·,·,·,0.3,·,·
O=C(CCCCCN1C(=O)c2cccc3cccc(c23)C1=O)NCCO,10.9,46.6*,-5.4,1.7,11.4,-3.5,-4.3,32.5
Cc1cccc(N(C(=O)c2snc(C(N)=O)c2N)C(C(=O)NC2CCCC2)c2ccco2)c1 (configuration not stated),·,79.1*,·,11.8,-12.8,-1.2,2.9,75.5*
Cc1ccc(F)cc1NC(=O)COC(=O)C1CC2CCCC(C1)C2=O (configuration not stated),·,·,·,·,·,0.6,·,·
O=C(Nc1ccccc1)N1CCN(c2nc(-c3ccccc3)ns2)CC1,8.3,49.2*,2.4,-9.7,5.6,-1.1,-1.2,63.1*
Cc1ccc(S(=O)(=O)N2CCN(C(=O)N3CCOCC3)CC2)cc1C,-1.0,-1.8,0.3,-2.7,-0.7,1.0,·,·
Oc1cc(Nc2ccncc2)cc2cccnc12,·,103.5*,-3.6,-3.8,·,-0.4,-1.5,108.9*
COc1ccc(S(=O)(=O)Nc2cccc3ccc(O)cc23)cc1,0.1,-0.1,-0.7,-2.8,·,0.3,·,·
Cc1ccnc(NCc2c(O)ccc3ccccc23)c1,-3.5,54.0*,2.8,9.7,-1.9,-0.6,-1.0,75.6*
COc1cccc2oc3ccc(C#CC4(N)CCCCC4)cc3c(=O)c12,-5.9,52.7*,-0.9,21.8,27.2,-0.5,79.5*,40.5
C#CCOCCOCCOCCNc1nc(N2CCN(C(=O)[C@H](CCC(=O)O)n3cc(C(N)CC(C)C)nn3)CC2)nc(N2CCN(C(=O)[C@H](Cc3ccc(O)cc3)n3cc(C(N)CC(C)C)nn3)CC2)n1 (some centres not stated),5.6,1.5,-0.4,-3.3,2.2,-4.4,·,·
C#CCOCCOCCOCCNc1nc(N2CCN(C(=O)CCCCCCCCCCNC(=O)[C@H](CCCCN)n3cc(C)nn3)CC2)nc(N2CCN(C(=O)CCCCCCCCCCNC(=O)[C@@H]([C@H](C)O)n3cc(C)nn3)CC2)n1,-2.6,116.7*,1.6,54.4*,·,5.9,-1.2,110.9*
O=C(CSc1cc(Cl)ccc1Cl)NCC(=O)Nc1ccc(F)c(F)c1F,-6.4,70.7*,-1.0,13.2,-6.9,2.0,-0.8,78.6*
NC(=O)c1nsc(C(=O)N(c2ccc(Cl)cc2)C(C(=O)NCC2CCCO2)c2cccs2)c1N (configuration not stated),0.5,45.5*,-3.4,23.8,-4.9,0.9,2.6,49.5*
Cc1c(CCOC(=O)CC23CC4CC(CC(C)(C4)C2)C3)sc[n+]1CC(=O)c1ccccc1,-8.1,63.3*,-5.0,24.5,-6.6,-0.9,4.4,51.6*
Cc1ccc(-c2csc(NC(=O)CSc3nc4ccccc4c(=O)n3CCCN(C)C)n2)cc1,-6.7,89.2*,-0.1,37.9,-9.0,0.5,1.6,93.9*
C[C@@H]1CN([C@H](C)CO)C(=O)CCCn2nncc2CO[C@@H]1CN(C)S(=O)(=O)c1ccc(F)cc1,·,·,·,·,·,2.9,·,·
CN(C)CCOC(=O)c1ccc2[nH]c3c(c2c1)CSCC3,6.8,62.2*,-6.6,14.6,9.9,0.5,-2.5,52.7*
CN(CCNC(=O)C1CCCN(c2ncnc3c2nc2n3CCCCC2)C1)Cc1ccccc1 (configuration not stated),2.4,20.3,0.4,-6.0,15.7,-0.7,·,·
COC(=O)C(Nc1ccccc1Cl)(c1cc(C)c(O)c(C)c1)C(F)(F)F (configuration not stated),-4.3,10.8,-5.0,5.0,-42.6,-1.6,·,·
CCCC(C(=O)NC(C)(C)C)N(CC1CCCO1)C(=O)c1snc(C(N)=O)c1N (configuration not stated),2.2,50.9*,-1.4,-0.1,20.8,-2.7,1.2,52.2*
SMILES,GSTO1 inh,UBC13 polyUb,PAD4 inh,Apaf1 inhib,UBC9 SUMO inh,Rin1 Abl inh,Casp3 UBC13 ctr,UBC13 confirm
NC(c1ccccc1)c1csc(Nc2ccc(C(=O)NCCCO)cn2)n1 (configuration not stated),·,·,·,·,·,-1.5,·,·
COc1ncnc2c1ncn2CCCN1CCN(Cc2ccc(C)cc2)CC1,·,·,·,·,·,-0.3,·,·
Cc1c(C(=O)OCC(=O)NC(=O)NC2CCCCC2)cccc1[N+](=O)[O-],·,10.8,2.4,14.6,·,0.2,·,·
COc1ccc(C(=O)Nn2c(SCC(=O)NCC3CCCO3)nc3ccccc3c2=O)cc1 (configuration not stated),1.7,58.4*,-4.6,1.5,15.2,5.9,70.7*,48.0*
N#Cc1ccc(Nc2nc(-c3ccc(O)cc3O)cs2)cc1C(F)(F)F,·,67.7*,-1.1,15.4,·,-3.2,-1.1,55.4*
C#CCOCCOCCOCCNc1nc(N2CCN(C(=O)CCCCCCCCCCNC(=O)[C@H](CCCCN)n3cc(C[C@@H](C)CC)nn3)CC2)nc(N2CCN(C(=O)CCCCCCCCCCNC(=O)[C@H](CCCN=C(N)N)n3cc(C[C@@H](C)CC)nn3)CC2)n1,1.4,125.0*,-16.8,54.9*,·,11.4,-0.7,124.6*
CNC(=O)C1CC(=O)N(c2ccc(OCC(=O)Nc3ccc(F)cc3)cc2)C1 (configuration not stated),·,·,·,·,·,0.6,·,·
Cc1ccc(C(O)c2ncc(-c3ccc4ccccc4c3)[nH]2)c(C)c1 (configuration not stated),·,·,·,·,·,-5.8,·,·
CN(C)CCN1CCN(C2CN(C3CCCCC3)S(=O)(=O)C2)CC1 (configuration not stated),·,·,·,·,·,1.5,·,·
COc1ccc(NC(=O)c2cccc(N3C(=O)C4C5C=CC(C6CC56)C4C3=O)c2)cc1 (configuration not stated),-0.2,-3.5,-1.4,4.6,6.2,3.8,·,·
CSc1sc(-c2nnc(SCC(=O)Nc3ccccc3)n2C)c2c1C=CCC2,-0.3,53.6*,1.3,-8.7,24.6,-1.4,-1.2,?
CN1CCN(Cc2nc3ccccc3c(=O)n2Cc2nc(-c3ccc([N+](=O)[O-])cc3)cs2)CC1,11.1,79.3*,-9.4,20.3,8.1,-3.5,1.5,57.3*
O=Cc1sc(Nc2ccccc2)nc1Cl,15.4,-14.0,-14.9,7.3,13.6,-2.7,·,·
Cc1ccc(O)c(N)c1,·,-14.1,-11.0,1.1,·,1.4,·,·
CCN(CC)C(=O)C1=C(C)N(CCCOC)C(=O)C(CC(=O)NC2CCCC2)C1 (configuration not stated),·,·,·,·,·,-2.6,·,·
NC(=O)N=Nc1c(O)[nH]c2c(Br)cc(Br)cc12,-2.6,-39.3,-4.6,12.0,5.3,·,·,·
CC(C)(C)c1ccc(C(=O)NCCCN2CCN(CCCNC(=O)c3ccc(C(C)(C)C)cc3)CC2)cc1,-3.5,65.5*,-1.5,26.9,-31.1,1.9,-5.2,74.2*
